MC4R ag barr – agonists of human melanocortin 4 receptor (MC4R) beta-arrestin | AID 540308 | U2OS MC4R beta-arrestin complementation, luminescence; percent of melanotan II response, DMSO zero | activation, % at 8.9 µM | 360,000 compounds, 0.98% hits | P32245;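 active = activation above a per-plate cutoff, the mean activation of sample wells on that plate plus 3 SD, cut at about 8% in these data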
MC4R antagonist – blocks human MC4R cAMP signaling; P32245; MC4R-expressing cells, MTII-stimulated cAMP, LANCE TR-FRET; inhibition, % at 6.5 µM; 360,000 compounds, 0.48% hits;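 active = inhibition above its plate's cutoff, the mean of tested wells on that plate plus 3 SD, cut at about 29% in these data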
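System: U2OS cells stably expressing human melanocortin 4 receptor (MC4R). Reagent: Melanotan II challenge after compound preincubation. Doses: 6.5 µM. Times: 30-min compound, 1-h challenge, 1-h detection, room temperature. Measured by: TR-FRET with Eu-cAMP and labeled anti-cAMP, 671 nm. Replicates: singlicate.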
m5-HT2A agonist – mouse HTR2A agonism via beta-arrestin recruitment. AID 624169. P35363. activation, % at 7.6 µM. CHO-K1 mHTR2A beta-arrestin complementation, luminescence; percent of 30 µM serotonin response. 360,000 compounds, 0.66% hits;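 active = activation above a run cutoff, the mean activation of all tested compounds plus 3 SD, cut at about 14% in these data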
Target sequence (P35363 whole entry, looked up): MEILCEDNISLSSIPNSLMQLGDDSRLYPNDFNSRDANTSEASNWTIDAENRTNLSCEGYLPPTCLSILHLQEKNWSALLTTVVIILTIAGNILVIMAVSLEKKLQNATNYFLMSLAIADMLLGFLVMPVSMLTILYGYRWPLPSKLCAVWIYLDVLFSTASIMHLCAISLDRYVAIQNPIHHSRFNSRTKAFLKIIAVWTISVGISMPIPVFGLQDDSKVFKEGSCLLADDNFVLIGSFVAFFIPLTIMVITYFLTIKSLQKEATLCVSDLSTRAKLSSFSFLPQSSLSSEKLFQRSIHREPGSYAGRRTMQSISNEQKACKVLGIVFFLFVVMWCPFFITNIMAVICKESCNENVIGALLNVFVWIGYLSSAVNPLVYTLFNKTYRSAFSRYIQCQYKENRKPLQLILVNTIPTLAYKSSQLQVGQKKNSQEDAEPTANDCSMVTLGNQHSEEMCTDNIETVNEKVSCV
EBI2 antag – EBI2 (human) antagonism. P32249. EBI2 beta-arrestin recruitment, luminescence, 7a,25-OHC stimulated. inhibition, % at 5 µM. 360,000 compounds, 0.81% hits; in the data active = inhibition above about 38%;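 also: enzyme fragment complementation signal reports receptor beta-arrestin coupling in cells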
OPRM1 ag – OPRM1 agonism in mouse HTR2A counterscreen; shares compounds with m5-HT2A agonist; U2OS OPRM1 beta-arrestin PathHunter, luminescence; DMSO 0%, DAMGO 9.3 µM 100%; activation, % at 9.3 µM; 2,300 compounds, 5.3% hits; AID 624380;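 active = mean activation above the mean of DMSO-only wells plus 3 SD, cut at about 0.5% in these data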
HTR2A ag conf – confirmation of mouse HTR2A serotonin receptor agonists; shares compounds with m5-HT2A agonist; CHO-K1 PathHunter beta-arrestin recruitment, luminescence; DMSO 0%, 30 µM serotonin 100%; activation, % at 7.6 µM; 2,300 compounds, 19% hits; AID 624381;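 active = mean activation across triplicates above the hit threshold derived in the original primary screen, cut at about 15% in these data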
EBI2 conf – confirmation of human EBI2 receptor antagonists | inhibition, % at 5 µM | 2,400 compounds, 29% hits | EBI2 beta-arrestin luminescence, 7a,25-OHC antagonism | shares compounds with EBI2 antag | AID 651997;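 active = inhibition of at least 50%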
EBI2 agonist – EBI2 agonism counter-screen | 2,400 tested, under 10 active | EBI2-expressing cells, agonist mode, luminescence, 60 min; 0% vehicle, 100% 7α,25-dihydroxycholesterol control | shares compounds with EBI2 antag | activation, % at 5 µM;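 active = activation of at least 50%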
bGal counter – beta-galactosidase inhibition counter-screen; shares compounds with EBI2 antag; purified beta-galactosidase, luminescent Galacton Star, 15 min; inhibition, % at 5 µM; 2,400 compounds, 1% hits; AID 652176;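 active = replicate-average signal at least 3 plate SD below neutral wells, shown as high inhibition, flagging enzyme-inhibiting false positives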;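 also: higher means stronger loss of beta-gal luminescence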
Hits are given with their value; i = inactive; nt = no result given. An excerpt weighted towards active compounds, which were near 2.8% of everything screened.

SMILES | MC4R ag barr | MC4R antagonist | m5-HT2A agonist | EBI2 antag | OPRM1 ag | HTR2A ag conf | EBI2 conf | EBI2 agonist | bGal counter
O=C(c1cc2cc(Br)ccc2[nH]1)N1CCC2(CC1)OCCO2 | i | i | i | 84 | nt | nt | 67 | i | i
Nc1c(C(=O)OCc2ccccc2)c2nc3ccccc3nc2n1Cc1cccs1 | i | i | i | 50 | nt | nt | i | i | i
COC(=O)C1=C(c2c(C)noc2C)C[C@@H]2CC[C@H]1N2C(=O)N1CCC(O)(c2ccc(Cl)cc2)CC1 | i | i | i | 42 | nt | nt | i | i | i
O=C(c1cccc(C(F)(F)F)c1)N1C[C@H]2C[C@@H](C1)c1cccc(=O)n1C2 | i | i | i | i | nt | nt | nt | nt | nt
CC/C(=N\NC(=O)c1ccccc1O)c1c(O)n(C2CCCCC2)c(=O)[nH]c1=O | i | i | i | i | nt | nt | nt | nt | nt
Cc1cc(C)n2nc(SC(C)C(=O)N3CCC4(CC3)OCCO4)nc2n1 (stereo unspecified) | i | i | i | i | nt | nt | nt | nt | nt
CNCCc1c[nH]c2ccccc12 | i | i | 32.1 | i | i | 15.9 | nt | nt | nt
COc1ccc(OCC(=O)N2CCN(Cc3c[nH]c4ccccc34)CC2)cc1 | i | i | 26 | 47 | i | 16 | i | i | i
CCOC(=O)[C@]12Cc3cc(OC)ccc3[C@H]1N(C1CCCCC1)C(=O)c1ccccc12 | nt | nt | i | 64 | nt | nt | i | i | i
Cc1cccc(C)c1OP(N)(=O)Oc1c(C)cccc1C | i | i | 18 | i | i | i | nt | nt | nt
C[C@H](CO)N1C[C@H](C)[C@@H](CN(C)C(=O)Oc2ccccc2)OCc2cnnn2CCCC1=O | i | i | i | i | nt | nt | nt | nt | nt
CC(N)Cc1c[nH]c2c1ccc1ccccc12 (stereo unspecified) | i | i | i | i | nt | nt | nt | nt | nt
O=c1[nH]c(=O)n(-c2ccc(F)cc2)c(O)c1C=Nc1ccccc1N1CCCC1 | i | i | i | i | nt | nt | nt | nt | nt
O=C(COc1ccccc1)c1cn(Cc2ccccc2)c2ccccc12 | i | i | i | 46 | nt | nt | i | i | i
Clc1ccccc1CNCCc1c[nH]c2ccccc12 | i | i | 23 | i | 1.1 | 51 | nt | nt | nt
Cc1nc2ccccc2c(=O)n1-c1nccs1 | nt | nt | i | i | nt | nt | nt | nt | nt
O=C(c1cc(Br)ccc1Cl)N1CCC2(CC1)OCCO2 | i | i | i | i | nt | nt | nt | nt | nt
COc1ccc(N2C(=O)/C(=C/c3ccc(OC)c(OC)c3)C(=O)NC2=S)cc1 | i | i | i | i | nt | nt | nt | nt | nt
CCC1C(c2ccccc2)NC(c2ccccc2)CC1(O)c1ccc(F)cc1 (stereo unspecified) | i | i | i | i | nt | nt | nt | nt | nt
Cc1nn(Cc2ccccc2)c(C)c1C(=O)O | i | i | 15.4 | i | 0.6 | i | nt | nt | nt
O=C(COc1ccc2ccccc2c1)N1CCN(CC2CC3C=CC2C3)CC1 (stereo unspecified) | i | i | i | 85 | nt | nt | 63 | i | i
COc1ccc(N=Cc2c(O)n(CC3CCCO3)c(=O)[nH]c2=O)cc1 (stereo unspecified) | i | i | i | 55 | nt | nt | i | i | i
CN1CCN(C(=O)COc2ccc3ccccc3c2)CC1 | i | i | i | 53 | nt | nt | i | i | i
Cc1ccccc1CN1CCN(C(=O)Cc2ccccc2)CC1 | i | i | 16.9 | i | i | i | nt | nt | nt
CC1CN1P(=S)(c1ccccc1)N1CC1C (stereo unspecified) | i | i | i | i | nt | nt | nt | nt | nt
SMILES | MC4R ag barr | MC4R antagonist | m5-HT2A agonist | EBI2 antag | OPRM1 ag | HTR2A ag conf | EBI2 conf | EBI2 agonist | bGal counter
COc1ccccc1CNCCc1ccc(F)cc1 | i | i | 31.6 | i | i | i | nt | nt | nt
N[C@@H]1C[C@H]1c1ccccc1 | i | i | i | i | nt | nt | nt | nt | nt
COc1ccc(CCNCc2ccccc2F)cc1 | i | i | i | i | nt | nt | nt | nt | nt
CCC1C2Cc3ccc(O)cc3C1(CC)CCN2C (stereo unspecified) | i | i | i | i | nt | nt | nt | nt | nt
C[C@]12CC[C@@H](O)CC1=CC(=O)C1C2CC[C@]2(C)C(=O)[C@H](O)CC12 (stereo partly specified) | i | i | i | i | nt | nt | nt | nt | nt
Cc1ccc(OCC(=O)N2CCN(Cc3ccc4c(c3)OCO4)CC2)cc1C | i | i | i | 71 | nt | nt | 57 | i | i
CCCN1CCC[C@@H](c2cccc(O)c2)C1 | i | i | 22.8 | i | i | 63.8 | nt | nt | nt
O=C1NC(=O)C(Nc2ccccc2)C(=O)N1 | i | i | i | i | nt | nt | nt | nt | nt
CCCN(CCC)[C@@H]1CCc2cccc(O)c2C1 | i | i | 58.2 | i | 0.8 | 125.6 | nt | nt | nt
O=C(COc1ccc(Br)cc1)N1CCN(Cc2ccc3c(c2)OCO3)CC1 | i | i | i | 92 | nt | nt | 70 | i | i
c1coc(CN2Cc3ccccc3-n3nncc3C2)c1 | i | i | 18 | i | i | i | nt | nt | nt
Cc1nc(CCl)cc(=O)[nH]1 | i | i | i | i | nt | nt | nt | nt | nt
CCCN1CCC[C@H](c2cccc(O)c2)C1 | i | i | 37.5 | i | i | 122.4 | nt | nt | nt
CCCN1CCc2cc(O)cc3c2[C@H]1Cc1ccc(O)c(O)c1-3 | i | i | 48.5 | i | i | 171.0 | nt | nt | nt
COc1ccccc1CN1CCN(C(=O)COc2ccc3ccccc3c2)CC1 | i | i | i | 70 | nt | nt | i | i | i
Fc1ccc(CNCCc2ccc3c(c2)OCO3)cc1 | i | i | i | i | nt | nt | nt | nt | nt
CC(=O)O[C@@H]1CC[C@]2(C)C3CC[C@@]4(C)C(C[C@@H](O)[C@@H]4O)C3[C@@H](OC(C)=O)C[C@H]2C1 (stereo partly specified) | i | i | i | i | nt | nt | nt | nt | nt
CC(=O)NN1C(=O)c2ccccc2NC1c1cccnc1 (stereo unspecified) | i | i | i | i | nt | nt | nt | nt | nt
Cc1cccc(OCC(=O)N2CCN(Cc3ccc4c(c3)OCO4)CC2)c1 | i | i | i | i | nt | nt | nt | nt | nt
COc1ccc(CC(C)NCCc2ccc(OC)c(OC)c2)cc1 (stereo unspecified) | i | i | i | i | nt | nt | nt | nt | nt
O=C(COc1ccc(Br)cc1)N1CCN(Cc2ccncc2)CC1 | i | i | i | 68 | nt | nt | 54 | i | i
CCN(CC)C(=O)COc1cc(C)cc2oc(=O)c3c(c12)CCCC3 | i | i | 14 | i | i | i | nt | nt | nt
C=CC(=O)NCNC(=O)C=C | i | i | i | i | nt | nt | nt | nt | nt
CSc1ccc(CN2CCN(C(=O)COc3ccc(C)cc3)CC2)cc1 | i | i | i | 92 | nt | nt | 71 | i | i
Cc1cccc(OCC(=O)N2CCN(Cc3ccncc3)CC2)c1 | i | i | i | i | nt | nt | nt | nt | nt
CCOc1ccc(CNCCc2ccc3c(c2)OCO3)cc1 | i | i | i | i | nt | nt | nt | nt | nt

Compound activity from PubChem.
